# Assay results as given in PMC6606825 (Journal of Ginseng Research, 2018).
# Marks after values point to notes of the source that are not given here.
# Assay: Pharmacokinetics of CK and its metabolite 20
# Type: in vivo, healthy Chinese volunteers
# How it was run: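 Healthy adults given one oral tablet dose fasting (overnight, or 10 h in a crossover food-effect arm); 30 subjects from the 100/200/400 mg groups were pooled with 24 from 200 mg fasting periods. Plasma was stored at −70°C, extracted with MTBE plus internal standards and assayed by LC-MS/MS. Cmax was observed and AUClast calculated by linear trapezoid, each divided by dose. The metabolite/parent ratio was also calculated. Genotyping used Sequenom MassARRAY, and log-transformed values were compared by one-way ANOVA.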
# [1] = ABCG2 rs3114018 AA (first line), mean (SD)
# [2] = ABCG2 rs3114018 AA (third line), mean (SD)
compound,measurement,setting,value
"CC(C)=CCC[C@](C)(O[C@@H]1O[C@H](CO)[C@@H](O)[C@H](O)[C@H]1O)[C@H]1CC[C@]2(C)[C@@H]1[C@H](O)C[C@@H]1[C@@]3(C)CC[C@H](O)C(C)(C)[C@@H]3CC[C@]12C [Ginsenoside compound K, 20-O-beta-D-glucopyranosyl-20(S)-protopanaxadiol]",CK Cmax/D,"ABCG2 rs2725248 CC, mean (SD)",4.46 (1.08)
same,CK AUClast/D,[1],25.71 (14.88)
same,CK Cmax/D,[1],3.40 (1.60)
same,CK AUClast/D,[2],26.43 (22.97)
same,CK Cmax/D,[2],3.36 (2.54)
same,CK AUClast/D,"ABCG2 rs3114018 CA, mean (SD)",30.74 (15.11)
same,CK Cmax/D,"ABCG2 rs3114018 CA, mean (SD)",4.02 (2.12)
same,CK AUClast/D,"ABCG2 rs6857600 CC, mean (SD)",29.60 (19.18)
same,CK Cmax/D,"ABCG2 rs6857600 CC, mean (SD)",3.72 (2.28)
same,CK AUClast/D,"ABCG2 rs6857600 TC, mean (SD)",26.00 (7.52)
same,CK Cmax/D,"ABCG2 rs6857600 TC, mean (SD)",3.79 (1.18)
same,CK AUClast/D,"ABCG2 rs6857600 TT, mean (SD)",16.47 (5.68)
same,CK Cmax/D,"ABCG2 rs6857600 TT, mean (SD)",2.37 (0.75)
same,CK AUClast/D,"ABCG2 rs12505410 GG, mean (SD)",36.50 (20.67)
same,CK Cmax/D,"ABCG2 rs12505410 GG, mean (SD)",3.96 (1.91)
same,CK AUClast/D,"ABCG2 rs12505410 GT, mean (SD)",33.35 (21.92)
same,CK Cmax/D,"ABCG2 rs12505410 GT, mean (SD)",4.39 (2.76)
same,CK AUClast/D,"ABCG2 rs12505410 TT, mean (SD)",22.29 (7.69)
same,CK Cmax/D,"ABCG2 rs12505410 TT, mean (SD)",3.00 (1.05)
same,CK AUClast/D,"ABCG2 rs17731799 GG, mean (SD)",25.71 (14.88)
same,CK Cmax/D,"ABCG2 rs17731799 GG, mean (SD)",3.40 (1.60)
same,CK AUClast/D,"ABCG2 rs17731799 GT, mean (SD)",32.10 (14.45)
same,CK Cmax/D,"ABCG2 rs17731799 GT, mean (SD)",4.13 (1.88)
same,CK AUClast/D,"ABCG2 rs17731799 TT, mean (SD)",26.40 (21.35)
same,CK Cmax/D,"ABCG2 rs17731799 TT, mean (SD)",3.47 (2.62)
same,CK AUClast/D,"CFTR rs213950 AG, mean (SD)",26.46 (20.44)
same,CK Cmax/D,"CFTR rs213950 AG, mean (SD)",3.36 (2.54)
same,CK AUClast/D,"CFTR rs213950 GG, mean (SD)",31.13 (15.12)
same,CK Cmax/D,"CFTR rs213950 GG, mean (SD)",4.14 (1.85)
same,CK AUClast/D,"CFTR rs213968 CC, mean (SD)",30.36 (14.71)
same,CK Cmax/D,"CFTR rs213968 CC, mean (SD)",4.14 (1.90)
same,CK AUClast/D,"CFTR rs213968 CT, mean (SD)",27.70 (20.72)
same,CK Cmax/D,"CFTR rs213968 CT, mean (SD)",3.43 (2.53)
same,CK AUClast/D,"CFTR rs213968 TT, mean (SD)",28.15 (14.72)
same,CK Cmax/D,"CFTR rs213968 TT, mean (SD)",3.81 (1.64)
same,CK AUClast/D,"CFTR rs213976 GG, mean (SD)",27.63 (17.53)
same,CK Cmax/D,"CFTR rs213976 GG, mean (SD)",3.62 (1.91)
same,CK AUClast/D,"CFTR rs213976 GT, mean (SD)",28.13 (20.65)
same,CK Cmax/D,"CFTR rs213976 GT, mean (SD)",3.63 (2.58)
same,CK AUClast/D,"CFTR rs213976 TT, mean (SD)",29.55 (14.70)
same,CK Cmax/D,"CFTR rs213976 TT, mean (SD)",3.89 (1.85)
same,CK AUClast/D,"CFTR rs1042077 GG, mean (SD)",28.15 (14.72)
same,CK Cmax/D,"CFTR rs1042077 GG, mean (SD)",3.81 (1.64)
same,CK AUClast/D,"CFTR rs1042077 GT, mean (SD)",27.96 (21.11)
same,CK Cmax/D,"CFTR rs1042077 GT, mean (SD)",3.46 (2.58)
same,CK AUClast/D,"CFTR rs1042077 TT, mean (SD)",30.54 (15.14)
same,CK Cmax/D,"CFTR rs1042077 TT, mean (SD)",4.12 (1.95)
same,CK AUClast/D,"CFTR rs2106155 AA, mean (SD)",25.97 (16.89)
same,CK Cmax/D,"CFTR rs2106155 AA, mean (SD)",3.41 (1.86)
same,CK AUClast/D,"CFTR rs2106155 CA, mean (SD)",31.04 (21.72)
same,CK Cmax/D,"CFTR rs2106155 CA, mean (SD)",4.02 (2.69)
same,CK AUClast/D,"CFTR rs2106155 CC, mean (SD)",29.28 (14.69)
same,CK Cmax/D,"CFTR rs2106155 CC, mean (SD)",3.86 (1.85)
same,CK AUClast/D,"CFTR rs2237726 CC, mean (SD)",29.76 (14.41)
same,CK Cmax/D,"CFTR rs2237726 CC, mean (SD)",3.89 (1.81)
same,CK AUClast/D,"CFTR rs2237726 CT, mean (SD)",26.16 (19.95)
same,CK Cmax/D,"CFTR rs2237726 CT, mean (SD)",3.35 (2.25)
same,CK AUClast/D,"CFTR rs2237726 TT, mean (SD)",32.16 (19.24)
same,CK Cmax/D,"CFTR rs2237726 TT, mean (SD)",3.98 (2.20)
same,CK AUClast/D,"CFTR rs4148711 AA, mean (SD)",28.15 (14.72)
same,CK Cmax/D,"CFTR rs4148711 AA, mean (SD)",3.81 (1.64)
same,CK AUClast/D,"CFTR rs4148711 AT, mean (SD)",27.70 (20.72)
same,CK Cmax/D,"CFTR rs4148711 AT, mean (SD)",3.43 (2.53)
same,CK AUClast/D,"CFTR rs4148711 TT, mean (SD)",29.34 (14.49)
same,CK Cmax/D,"CFTR rs4148711 TT, mean (SD)",3.89 (1.63)
same,CK AUClast/D,"NR1I2 rs1464602 AA, mean (SD)",28.65 (21.81)
same,CK Cmax/D,"NR1I2 rs1464602 AA, mean (SD)",3.54 (2.35)
same,CK AUClast/D,"NR1I2 rs1464602 AG, mean (SD)",33.46 (13.69)
same,CK Cmax/D,"NR1I2 rs1464602 AG, mean (SD)",4.62 (2.09)
same,CK AUClast/D,"NR1I2 rs1464602 GG, mean (SD)",20.43 (9.71)
same,CK Cmax/D,"NR1I2 rs1464602 GG, mean (SD)",2.65 (1.27)
same,CK AUClast/D,"NR1I2 rs1523127 AA, mean (SD)",29.24 (18.87)
same,CK Cmax/D,"NR1I2 rs1523127 AA, mean (SD)",3.82 (2.36)
same,CK AUClast/D,"NR1I2 rs1523127 CA, mean (SD)",27.08 (14.85)
same,CK Cmax/D,"NR1I2 rs1523127 CA, mean (SD)",3.53 (1.71)
same,CK AUClast/D,"NR1I2 rs1523127 CC, n = 1",28.50 (−) ^2)
same,CK Cmax/D,"NR1I2 rs1523127 CC, n = 1",3.49 (−) ^2)
same,CK AUClast/D,"NR1I2 rs2276707 CC, mean (SD)",25.30 (13.16)
same,CK Cmax/D,"NR1I2 rs2276707 CC, mean (SD)",3.46 (1.86)
same,CK AUClast/D,"NR1I2 rs2276707 CT, mean (SD)",30.38 (20.00)
same,CK Cmax/D,"NR1I2 rs2276707 CT, mean (SD)",3.88 (2.41)
same,CK AUClast/D,"NR1I2 rs2276707 TT, mean (SD)",28.36 (15.79)
same,CK Cmax/D,"NR1I2 rs2276707 TT, mean (SD)",3.71 (1.90)
same,CK AUClast/D,"NR1I2 rs2472682 AA, mean (SD)",21.56 (9.07)
same,CK Cmax/D,"NR1I2 rs2472682 AA, mean (SD)",2.87 (1.20)
same,CK AUClast/D,"NR1I2 rs2472682 CA, mean (SD)",34.34 (20.92)
same,CK Cmax/D,"NR1I2 rs2472682 CA, mean (SD)",4.45 (2.60)
same,CK AUClast/D,"NR1I2 rs2472682 CC, mean (SD)",24.44 (13.14)
same,CK Cmax/D,"NR1I2 rs2472682 CC, mean (SD)",3.17 (1.39)
same,CK AUClast/D,"NR1I2 rs6785049 AA, mean (SD)",22.20 (13.19)
same,CK Cmax/D,"NR1I2 rs6785049 AA, mean (SD)",2.88 (1.46)
same,CK AUClast/D,"NR1I2 rs6785049 AG, mean (SD)",32.86 (19.88)
same,CK Cmax/D,"NR1I2 rs6785049 AG, mean (SD)",4.27 (2.46)
same,CK AUClast/D,"NR1I2 rs6785049 GG, mean (SD)",24.29 (12.99)
same,CK Cmax/D,"NR1I2 rs6785049 GG, mean (SD)",3.22 (1.69)
same,CK AUClast/D,"NR1I2 rs7643645 AA, mean (SD)",26.64 (13.51)
same,CK Cmax/D,"NR1I2 rs7643645 AA, mean (SD)",3.76 (2.21)
same,CK AUClast/D,"NR1I2 rs7643645 AG, mean (SD)",27.63 (13.83)
same,CK Cmax/D,"NR1I2 rs7643645 AG, mean (SD)",3.41 (1.51)
same,CK AUClast/D,"NR1I2 rs7643645 GG, mean (SD)",39.83 (34.46)
same,CK Cmax/D,"NR1I2 rs7643645 GG, mean (SD)",5.06 (3.69)
